Active and inactive are the calls of the source.
Key:
[1] = target: Atypical kinase COQ8A, mitochondrial (Homo sapiens) (UniProt Q8NI60); experiment: Inhibition of wild-type human […] length ADCK3 (M280 to Q647 residues) expressed in bacterial expression system at 1 uM by Kinomescan method
Method in brief: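 KINOMEscan competition binding screen at 1 μM compound. Results reported as % of control = (test − positive control)/(DMSO negative control − positive control) × 100, where lower values mean stronger hits.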

[2] = target: Mitogen-activated protein kinase kinase kinase 4 (Homo sapiens) (UniProt Q9Y6R4); experiment: Inhibition of wild-type human partial length MAP3K4 (G1319 to E1608 residues) expressed in bacterial expression system at 1 uM by Kinomescan method
Sequence of Mitogen-activated protein kinase kinase kinase 4 (Homo sapiens) (Q9Y6R4 whole entry, the tested form may be a part): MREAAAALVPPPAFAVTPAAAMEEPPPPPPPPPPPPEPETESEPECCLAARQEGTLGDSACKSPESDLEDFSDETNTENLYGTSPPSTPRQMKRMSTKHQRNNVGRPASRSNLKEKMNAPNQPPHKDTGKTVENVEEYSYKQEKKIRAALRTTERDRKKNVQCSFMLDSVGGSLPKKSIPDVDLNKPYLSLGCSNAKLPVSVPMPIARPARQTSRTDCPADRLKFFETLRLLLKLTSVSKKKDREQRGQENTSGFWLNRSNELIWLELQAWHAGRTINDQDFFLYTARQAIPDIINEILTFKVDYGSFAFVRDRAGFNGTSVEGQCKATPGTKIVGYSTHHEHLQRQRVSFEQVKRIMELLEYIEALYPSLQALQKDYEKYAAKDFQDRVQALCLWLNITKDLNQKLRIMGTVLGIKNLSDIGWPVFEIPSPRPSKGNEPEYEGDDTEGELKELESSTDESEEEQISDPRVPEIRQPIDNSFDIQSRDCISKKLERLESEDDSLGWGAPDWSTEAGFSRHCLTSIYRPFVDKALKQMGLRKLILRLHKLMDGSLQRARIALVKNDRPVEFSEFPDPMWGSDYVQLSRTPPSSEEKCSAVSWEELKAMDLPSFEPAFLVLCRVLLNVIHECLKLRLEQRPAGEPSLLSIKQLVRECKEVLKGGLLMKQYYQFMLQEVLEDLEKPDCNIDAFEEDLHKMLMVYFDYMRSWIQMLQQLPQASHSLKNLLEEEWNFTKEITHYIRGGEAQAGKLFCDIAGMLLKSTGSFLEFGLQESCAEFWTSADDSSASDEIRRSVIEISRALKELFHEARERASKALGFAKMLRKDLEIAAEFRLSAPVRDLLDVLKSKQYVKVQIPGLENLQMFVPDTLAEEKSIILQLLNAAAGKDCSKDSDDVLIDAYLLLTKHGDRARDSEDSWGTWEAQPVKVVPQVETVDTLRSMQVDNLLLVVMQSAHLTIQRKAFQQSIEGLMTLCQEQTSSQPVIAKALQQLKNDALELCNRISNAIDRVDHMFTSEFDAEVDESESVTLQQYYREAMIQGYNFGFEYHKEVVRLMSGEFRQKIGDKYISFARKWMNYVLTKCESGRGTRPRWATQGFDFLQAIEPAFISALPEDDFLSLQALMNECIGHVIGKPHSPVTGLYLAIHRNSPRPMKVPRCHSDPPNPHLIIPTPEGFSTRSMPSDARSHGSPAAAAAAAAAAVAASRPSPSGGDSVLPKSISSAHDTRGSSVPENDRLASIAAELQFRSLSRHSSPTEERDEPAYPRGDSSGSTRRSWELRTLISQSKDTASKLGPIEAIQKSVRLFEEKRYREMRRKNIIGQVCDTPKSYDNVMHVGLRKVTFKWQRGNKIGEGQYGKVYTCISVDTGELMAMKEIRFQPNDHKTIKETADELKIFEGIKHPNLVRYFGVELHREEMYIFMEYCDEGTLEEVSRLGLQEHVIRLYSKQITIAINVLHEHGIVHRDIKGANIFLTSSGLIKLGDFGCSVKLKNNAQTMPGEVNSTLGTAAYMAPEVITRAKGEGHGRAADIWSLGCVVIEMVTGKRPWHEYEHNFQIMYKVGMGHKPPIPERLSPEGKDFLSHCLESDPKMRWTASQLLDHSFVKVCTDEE
Method in brief: (§1)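 Binding-competition screen on the KINOMEscan platform, run by the provider, with the test compound at 1 μM. Readout is percent of control: (test signal − positive control signal)/(negative control signal − positive control signal) × 100. The DMSO negative control is set as 100% Ctrl and a control compound as 0% Ctrl. Lower values mean stronger hits.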

[3] = target: Hepatocyte growth factor receptor (Homo sapiens) (UniProt P08581); experiment: Inhibition of wild-type human partial length MET (D1010 to S1367 residues) expressed in bacterial expression system at 1 uM by Kinomescan method; method in brief: as §1
Sequence of Hepatocyte growth factor receptor (Homo sapiens) (P08581 whole entry, the tested form may be a part): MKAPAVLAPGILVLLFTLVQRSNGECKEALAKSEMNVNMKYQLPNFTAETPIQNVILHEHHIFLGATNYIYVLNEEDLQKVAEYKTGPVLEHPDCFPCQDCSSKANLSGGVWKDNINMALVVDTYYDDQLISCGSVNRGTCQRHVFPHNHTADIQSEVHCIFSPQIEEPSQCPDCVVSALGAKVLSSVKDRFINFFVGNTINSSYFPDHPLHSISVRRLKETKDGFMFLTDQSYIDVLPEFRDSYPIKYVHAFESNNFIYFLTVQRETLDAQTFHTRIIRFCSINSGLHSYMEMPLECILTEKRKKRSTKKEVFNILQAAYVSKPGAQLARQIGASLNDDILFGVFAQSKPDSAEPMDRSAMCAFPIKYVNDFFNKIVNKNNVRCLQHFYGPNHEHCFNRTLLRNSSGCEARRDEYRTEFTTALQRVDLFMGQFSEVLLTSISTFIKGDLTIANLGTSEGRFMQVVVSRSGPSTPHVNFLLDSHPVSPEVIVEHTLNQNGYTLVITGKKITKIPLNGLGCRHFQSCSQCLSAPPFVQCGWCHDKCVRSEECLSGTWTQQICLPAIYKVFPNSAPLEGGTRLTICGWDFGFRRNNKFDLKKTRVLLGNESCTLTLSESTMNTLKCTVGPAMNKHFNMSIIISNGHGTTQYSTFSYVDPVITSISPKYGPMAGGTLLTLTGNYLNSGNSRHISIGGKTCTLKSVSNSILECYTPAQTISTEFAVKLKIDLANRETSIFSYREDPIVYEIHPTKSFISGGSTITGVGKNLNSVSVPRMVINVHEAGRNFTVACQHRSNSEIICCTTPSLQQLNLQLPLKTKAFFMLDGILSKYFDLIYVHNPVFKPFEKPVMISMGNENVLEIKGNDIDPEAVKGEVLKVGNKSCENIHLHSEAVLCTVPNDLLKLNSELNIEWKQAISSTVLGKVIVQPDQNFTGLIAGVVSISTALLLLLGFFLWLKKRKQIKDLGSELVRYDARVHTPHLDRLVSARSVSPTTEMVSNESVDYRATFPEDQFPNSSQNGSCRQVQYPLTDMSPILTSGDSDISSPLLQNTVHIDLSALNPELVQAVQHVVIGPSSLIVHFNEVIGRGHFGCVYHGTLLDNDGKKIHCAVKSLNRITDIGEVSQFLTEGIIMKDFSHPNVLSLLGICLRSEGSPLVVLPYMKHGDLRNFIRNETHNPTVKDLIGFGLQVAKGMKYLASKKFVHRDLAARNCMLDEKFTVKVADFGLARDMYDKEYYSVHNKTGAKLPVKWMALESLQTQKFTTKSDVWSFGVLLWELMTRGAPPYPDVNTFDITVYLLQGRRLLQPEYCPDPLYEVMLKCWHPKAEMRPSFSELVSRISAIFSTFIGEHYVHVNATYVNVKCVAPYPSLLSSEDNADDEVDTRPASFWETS

[4] = target: Serine/threonine-protein kinase PLK1 (Homo sapiens) (UniProt P53350); experiment: Inhibition of wild-type human partial length PLK1 (A33 to F325 residues) expressed in mammalian expression system at 1 uM by Kinomescan method; method in brief: as §1
Sequence of Serine/threonine-protein kinase PLK1 (Homo sapiens) (P53350 whole entry, the tested form may be a part): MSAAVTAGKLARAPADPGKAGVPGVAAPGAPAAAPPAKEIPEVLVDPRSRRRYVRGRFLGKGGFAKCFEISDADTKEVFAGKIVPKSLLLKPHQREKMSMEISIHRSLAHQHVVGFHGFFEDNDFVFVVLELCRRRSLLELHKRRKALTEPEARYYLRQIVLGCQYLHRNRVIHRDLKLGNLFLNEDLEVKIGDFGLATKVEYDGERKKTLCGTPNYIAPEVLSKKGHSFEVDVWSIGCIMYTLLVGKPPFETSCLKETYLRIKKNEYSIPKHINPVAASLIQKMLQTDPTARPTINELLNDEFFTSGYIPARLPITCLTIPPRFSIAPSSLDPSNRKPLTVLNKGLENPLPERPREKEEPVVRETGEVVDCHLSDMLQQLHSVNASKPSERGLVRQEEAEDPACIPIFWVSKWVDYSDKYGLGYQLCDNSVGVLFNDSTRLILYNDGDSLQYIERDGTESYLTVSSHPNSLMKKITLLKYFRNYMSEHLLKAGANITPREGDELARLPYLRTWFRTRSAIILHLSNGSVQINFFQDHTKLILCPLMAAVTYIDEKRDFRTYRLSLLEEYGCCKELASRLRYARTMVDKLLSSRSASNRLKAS

[5] = system: Epidermal growth factor receptor (Homo sapiens), P00533 [L858R]; experiment: Inhibition of human partial length EGFR L858R mutant (R669 to V1011 residues) expressed in bacterial expression system at 1 uM by Kinomescan method
Method in brief: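 KINOMEscan competition binding panel (98 kinases) run by the provider, compound screened once at 1 μM. Read-out is percent of control: [(test signal − positive control signal)/(negative control signal − positive control signal)] × 100. DMSO negative control sets 100% Ctrl and a control compound sets 0% Ctrl; lower values mean stronger hits.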

Measured: inhibition

Sequence of Atypical kinase COQ8A, mitochondrial (Homo sapiens) (Q8NI60 163-647 limits assumed): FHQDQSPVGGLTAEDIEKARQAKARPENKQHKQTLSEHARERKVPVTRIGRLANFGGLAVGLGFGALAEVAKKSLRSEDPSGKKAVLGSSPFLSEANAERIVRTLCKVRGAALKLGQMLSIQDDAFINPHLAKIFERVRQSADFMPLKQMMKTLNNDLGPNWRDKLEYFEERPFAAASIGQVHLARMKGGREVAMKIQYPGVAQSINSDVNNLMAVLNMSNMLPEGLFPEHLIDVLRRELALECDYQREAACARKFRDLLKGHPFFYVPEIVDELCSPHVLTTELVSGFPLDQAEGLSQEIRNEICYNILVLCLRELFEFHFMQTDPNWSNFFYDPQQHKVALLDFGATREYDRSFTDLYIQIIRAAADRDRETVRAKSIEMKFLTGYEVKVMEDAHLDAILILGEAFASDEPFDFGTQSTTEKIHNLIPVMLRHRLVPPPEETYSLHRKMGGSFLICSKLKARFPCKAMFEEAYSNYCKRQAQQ

O=C(Nc1ccc2[nH]nc(-c3ccc4[nH]ccc4c3)c2c1)c1c(Cl)cccc1Cl
inactive: all assays above
